# Bioassay records: PubChem, Broad Institute
# An excerpt weighted towards active compounds, which were near 5.8% of everything screened.
# GASC1 inh: inhibitors of human demethylase GASC-1 KDM4C | GST-KDM4C 2-372, H3K9me3 peptide, LANCE TR-FRET | actives 0.15% (n = 96,000) | inhibition, % at 12.5 µM | AID 720574;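 active = mean replicate inhibition above about 25%, with at least 55% of replicates also reaching it, limit read from the data, passing the limit was not always enough; inconclusive = only one of those two conditions met; inactive = neither condition met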
# Target sequence (Q9H3R0 2-372 limits assumed): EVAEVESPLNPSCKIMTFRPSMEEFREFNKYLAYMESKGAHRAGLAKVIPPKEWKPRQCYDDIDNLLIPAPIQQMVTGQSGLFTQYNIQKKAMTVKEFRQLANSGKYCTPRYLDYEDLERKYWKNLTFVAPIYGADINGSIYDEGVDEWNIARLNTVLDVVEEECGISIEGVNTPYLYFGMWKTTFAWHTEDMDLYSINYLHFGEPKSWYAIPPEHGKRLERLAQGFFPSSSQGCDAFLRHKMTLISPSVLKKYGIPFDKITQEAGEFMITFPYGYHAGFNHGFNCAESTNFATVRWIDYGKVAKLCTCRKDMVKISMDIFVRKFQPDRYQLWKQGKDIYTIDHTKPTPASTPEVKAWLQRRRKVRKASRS
#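 Compound: one test concentration per compound; Material: GST-GASC-1 enzyme fragment 2-372; Amount: GASC-1 enzyme at 10 nM final in reaction; Also added: H3K9me3 peptide substrate, Fe(II), 2-oxoglutarate; Technique: LANCE TR-FRET; Times: 30 min demethylation and 1 h detection at room temperature.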
# Pf Dd2 inh: blocks growth of Plasmodium falciparum Dd2 parasites; P. falciparum Dd2 growth, SYBR Green, 72 h; stronger effect = lower value; activity change, % at 10 µM; actives 2.3% (n = 94,000); in the data active = activity change below about -80%; inconclusive = no clear call, values can overlap the other calls
# IDH1 mut inh: blocks human IDH1 R132H reductase activity; diaphorase/resazurin fluorescence, 60 min; AID 624101; inhibition, % at 10 µM; actives 0.18% (n = 70,000); in the data active = inhibition above about 34%; inconclusive = no clear call, values can overlap the other calls; inactive = below about 11%;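 also: 0% = DMSO and 100% = no enzyme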
# T cruzi growth-1: blocks T. cruzi growth in NIH3T3 culture; T. cruzi beta-gal in NIH3T3, GalScreen luminescence, 90 h; inhibition, % at 8.34 µM; actives 5.9% (n = 77,000); AID 624255;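 active = mean inhibition above about 93%, with at least 55% of replicates each passing it, limit read from the data, passing the limit was not always enough; inconclusive = only one of those two conditions holds; inactive = neither condition holds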
# T cruzi growth-2: inhibitors of T. cruzi proliferation; shares compounds with T cruzi growth-1; T. cruzi beta-gal in NIH3T3, GalScreen luminescence, 90 h; inhibition, % at 8.35 µM; actives 72% (n = 5,600); AID 651739;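 active = mean replicate inhibition above about 95% and at least 55% of replicates individually reaching it, limit read from the data; inconclusive = only one of the two criteria is met; inactive = neither criterion is met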
# T cruzi growth-3: Trypanosoma cruzi proliferation inhibition. T. cruzi beta-gal in NIH3T3, GalScreen luminescence, 90 h. inhibition, % at 2.09 µM. actives 21% (n = 5,600). shares compounds with T cruzi growth-1. AID 651740;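 active = mean inhibition above about 95%, with at least 55% of replicates also reaching it, limit read from the data; inconclusive = meets just one of the two conditions; inactive = meets neither condition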;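 also: plate controls were neutral control median for no effect and positive control median for full effect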
# 3T3 cytotox: kills mouse NIH/3T3 fibroblasts | NIH/3T3 viability, CellTiter-Glo ATP luminescence, 90 h | actives 14% (n = 5,600) | shares compounds with T cruzi growth-1 | cytotoxicity (signal decrease), % at 8.35 µM | AID 651742;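 active = mean signal decrease across replicates above about 35% based on untreated-well scatter, with enough replicates individually passing, limit read from the data; inconclusive = no rule stated though some were filed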;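 also: 0% = median of neutral control wells and 100% = median of positive control wells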
# 3T3 cytotox 2: cytotoxicity in mouse NIH/3T3 fibroblasts; shares compounds with T cruzi growth-1; NIH/3T3 viability, CellTiter-Glo ATP luminescence, 90 h; inhibition, % at 24.9 µM; actives 56% (n = 5,600);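 active = mean loss of cell viability signal at or above a set limit, and enough replicates individually reaching it; inconclusive = meets only the mean limit or only the replicate share; inactive = meets neither condition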;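 also: 0% = median of neutral control wells and 100% = median of positive control wells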
# Starred values were filed as active, the others as inactive; ? = inconclusive; nt = no result given.
SMILES,GASC1 inh,Pf Dd2 inh,IDH1 mut inh,T cruzi growth-1,T cruzi growth-2,T cruzi growth-3,3T3 cytotox,3T3 cytotox 2
C[C@@H]1CN([C@H](C)CO)C(=O)CCCn2cc(nn2)CO[C@H]1CN(C)C(=O)c1ccc2ccn(C)c2c1,0,1,-1,?,-1,-6,-15,-17
CO[C@H]1CN(C)C(=O)c2ccc(NC(=O)Nc3ccccc3F)cc2OC[C@H](C)N(C)C[C@H]1C,0,-23,-1,-10,nt,nt,nt,nt
CS(=O)(=O)Nc1ccc2oc3ncccc3c(=O)c2c1,nt,nt,0,nt,nt,nt,nt,nt
Cc1ccc(-c2ccc3c(c2)O[C@H](CN(C)C(=O)C2CCC2)[C@@H](C)CN([C@H](C)CO)S3(=O)=O)cc1,-1,-44,nt,57,nt,nt,nt,nt
C[C@@H]1CCCCO[C@@H](CN(C)CC2CCCCC2)[C@H](C)CN([C@H](C)CO)C(=O)c2cc(NC(=O)Nc3ccc(C(F)(F)F)cc3)ccc2O1,-2,-81*,-1,?,106*,116*,118*,105*
C[C@@H]1CN([C@H](C)CO)C(=O)c2cc(NS(=O)(=O)c3ccccc3)ccc2O[C@@H](C)CCCCO[C@@H]1CN(C)C(=O)c1ccccc1,0,21,-1,-41,nt,nt,nt,nt
COc1ccc(S(=O)(=O)N(C)C[C@H]2Oc3cc(-c4cccc(F)c4)ccc3S(=O)(=O)N([C@H](C)CO)C[C@@H]2C)cc1,-1,-72,-1,nt,nt,nt,nt,nt
COc1ccc(CN(C)C[C@@H]2OCCCC[C@H](C)Oc3ccc(NC(=O)Nc4cccc5ccccc45)cc3C(=O)N([C@@H](C)CO)C[C@@H]2C)cc1,-1,?,-6,?,103*,96*,25,103*
CC(C)CC#Cc1ccc2c(c1)O[C@H](CN(C)C(=O)c1cccc(F)c1)[C@H](C)CN([C@@H](C)CO)S2(=O)=O,0,-64,0,120*,104*,106*,24,104*
C[C@@H]1CN([C@@H](C)CO)S(=O)(=O)c2ccc(-c3ccncc3)cc2O[C@@H]1CN(C)C(=O)c1ccc2c(c1)OCO2,-1,7,0,43,nt,nt,nt,nt
COc1ccc(NC(=O)Nc2ccc3c(c2)C(=O)N([C@@H](C)CO)C[C@H](C)[C@H](CN(C)Cc2ccc(C(F)(F)F)cc2)OCCCC[C@@H](C)O3)cc1,3,-30,0,96*,105*,102*,16,6
C/C=C/c1ccc([C@@H]2[C@@H](CO)N(C(=O)CC)[C@H]2CNC(=O)CC2CC2)cc1,-1,20,nt,20,nt,nt,nt,nt
CO[C@@H]1CN(C)C(=O)c2ccc(NC(=O)C3CC3)cc2OC[C@H](C)N(C(=O)c2cccnc2)C[C@H]1C,2,34,0,42,nt,nt,nt,nt
CC(C)CC#Cc1ccc2c(c1)O[C@@H](CN(C)S(=O)(=O)c1cccc(F)c1)[C@@H](C)CN([C@H](C)CO)S2(=O)=O,-1,-4,0,120*,90,100*,18,57*
O=C(COc1ccc2ccccc2c1)Nc1ccccc1-c1nc2ccccc2s1,nt,nt,0,nt,nt,nt,nt,nt
CO[C@@H]1CN(C)C(=O)c2cc(NC(=O)c3nc4ccccc4s3)ccc2OC[C@H](C)N(Cc2ccncc2)C[C@@H]1C,0,nt,0,99*,90,44,-15,61*
COc1ccc(S(=O)(=O)N(C)C[C@H]2Oc3ccc(NC(=O)Nc4ccc(C(F)(F)F)cc4)cc3C(=O)N([C@@H](C)CO)C[C@H]2C)cc1,-4,11,0,?,99*,60,45*,81*
CN1C(=O)c2cc(NC(=O)C3CC3)ccc2OC[C@@H]2O[C@H](CC(=O)NCCc3ccncc3)CC[C@H]21,-1,11,nt,-16,nt,nt,nt,nt
O=C(C1CCCC1)N1CCCCN2[C@H](CO)[C@H](c3ccc(C#CC4CC4)cc3)[C@@H]2C1,nt,-8,nt,120*,117*,96*,40*,16
C[C@H]1CN([C@@H](C)CO)C(=O)c2ccccc2-c2ccccc2CO[C@H]1CN(C)Cc1ccc(O)cc1,0,5,0,14,nt,nt,nt,nt
Cc1ccc(OCC(=O)Nc2ccc(Cl)cc2C(=O)O)cc1C,nt,nt,-1,nt,nt,nt,nt,nt
C[C@H]1CN([C@@H](C)CO)C(=O)c2cc(NC(=O)Nc3cccc4ccccc34)ccc2O[C@H]1CN(C)Cc1ccccc1,-2,3,-1,46,nt,nt,nt,nt
Cc1cccc(-c2ccc([C@H]3[C@@H](CO)N4CCCCN(C(=O)c5ccncc5)C[C@H]34)cc2)c1,-2,23,nt,?,105*,95,12,24*
C[C@H](CO)N1C[C@H](C)[C@@H](CN(C)Cc2ccccc2F)Oc2ncc(/C=C/c3ccccc3)cc2C1=O,0,-45,0,120*,108*,87,-22,104*
Cc1ccc(S(=O)(=O)Nc2ccc3c(c2)C(=O)N([C@@H](C)CO)C[C@@H](C)[C@@H](CN(C)S(=O)(=O)c2ccc(C)cc2)OCCCC[C@H](C)O3)cc1,0,-86*,nt,99*,110*,84,-21,27*
SMILES,GASC1 inh,Pf Dd2 inh,IDH1 mut inh,T cruzi growth-1,T cruzi growth-2,T cruzi growth-3,3T3 cytotox,3T3 cytotox 2
C[C@H](CO)N1C[C@H](C)[C@@H](CN(C)C(=O)C2CCCCC2)Oc2ncc(-c3ccncc3)cc2C1=O,-2,8,nt,-4,nt,nt,nt,nt
COCC(=O)N1[C@@H](C#N)[C@@H](c2ccc(C#CCC3CCCC3)cc2)[C@@H]1CO,-1,-21,nt,?,99*,90,17,103*
CN1c2ccc(C#Cc3cccnc3)cc2[C@@H]2[C@@H](CCN2C(=O)C2CCCCC2)[C@H]1CO,1,-42,nt,119*,110*,57,41*,42*
COc1ccc2c3c(n(C)c2c1)[C@@H](CO)N(Cc1cccnc1)CC31CCN(C(=O)NC(C)C)CC1,-1,-73,nt,nt,nt,nt,nt,nt
COc1ccc(CN(C)C[C@@H]2OCCCC[C@@H](C)Oc3ccc(NC(=O)Nc4cccc5ccccc45)cc3C(=O)N([C@@H](C)CO)C[C@H]2C)cc1,14,-59,0,79,nt,nt,nt,nt
CC(=O)N(C)C[C@@H]1Oc2cc(C#Cc3ccccc3F)ccc2S(=O)(=O)N([C@H](C)CO)C[C@H]1C,0,-44,-5,38,nt,nt,nt,nt
Cc1ccc(NC(=O)COc2ccccc2Cl)c([N+](=O)[O-])c1,nt,nt,0,nt,nt,nt,nt,nt
C[C@H](CO)N1C[C@H](C)[C@H](CN(C)C(=O)NC2CCCCC2)Oc2cc(C#Cc3ccc(F)cc3)ccc2S1(=O)=O,-1,-57,-3,54,nt,nt,nt,nt
